In ChEMBL document CHEMBL3102848, “Carbamazepine derivatives with P2X4 receptor-blocking activity” (Bioorg Med Chem, 2014):

Experiments:
P2X purinoceptor 4 = target: T1, P2X purinoceptor 4 (Rattus norvegicus, UniProt P51577); test: Antagonist activity at rat P2X4 receptor assessed as inhibition of ATP-induced calcium influx preincubated for 30 mins followed by ATP addition by Fluo-4 AM dye-based fluorescence assay
T1 sequence (P51577 whole entry): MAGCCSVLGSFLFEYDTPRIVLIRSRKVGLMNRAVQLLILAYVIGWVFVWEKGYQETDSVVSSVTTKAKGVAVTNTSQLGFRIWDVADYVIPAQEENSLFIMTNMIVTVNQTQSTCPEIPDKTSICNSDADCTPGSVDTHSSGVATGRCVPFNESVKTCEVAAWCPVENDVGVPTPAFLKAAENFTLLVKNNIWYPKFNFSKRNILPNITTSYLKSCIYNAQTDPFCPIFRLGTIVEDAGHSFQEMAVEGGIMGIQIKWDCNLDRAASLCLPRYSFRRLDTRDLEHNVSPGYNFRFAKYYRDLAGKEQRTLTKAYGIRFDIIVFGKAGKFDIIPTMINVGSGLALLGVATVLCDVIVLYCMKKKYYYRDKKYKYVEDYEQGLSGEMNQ

P2X purinoceptor 2 = target: T2, P2X purinoceptor 2 (Homo sapiens, UniProt Q9UBL9); test: Antagonist activity at human P2X2 receptor expressed in human 1321N1 cells assessed as inhibition of ATP-induced cytosolic calcium influx preincubated for 30 mins followed by ATP addition by Fluo-4 AM dye-based fluorescence assay; format: cell-based
T2 sequence (Q9UBL9 whole entry): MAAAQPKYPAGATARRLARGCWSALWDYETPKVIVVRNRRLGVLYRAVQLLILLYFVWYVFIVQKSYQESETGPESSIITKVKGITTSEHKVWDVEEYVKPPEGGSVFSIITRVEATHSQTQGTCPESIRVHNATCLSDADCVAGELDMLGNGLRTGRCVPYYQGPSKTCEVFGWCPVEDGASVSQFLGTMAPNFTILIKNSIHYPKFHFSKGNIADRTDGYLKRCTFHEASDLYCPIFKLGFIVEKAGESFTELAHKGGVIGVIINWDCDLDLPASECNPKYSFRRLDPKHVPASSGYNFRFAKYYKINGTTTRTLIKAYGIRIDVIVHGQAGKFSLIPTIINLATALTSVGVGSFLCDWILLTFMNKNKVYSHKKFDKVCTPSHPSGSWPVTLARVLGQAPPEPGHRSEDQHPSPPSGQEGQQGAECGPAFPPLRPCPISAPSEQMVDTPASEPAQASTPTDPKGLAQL

[1] = Selectivity ratio of IC50 for mouse P2X4 receptor to IC50 for human P2X4 receptor
[2] = target: T3, P2X purinoceptor 4 (Homo sapiens) (UniProt Q99571); test: Antagonist activity at human P2X4 receptor expressed in human 1321N1 cells assessed as inhibition of ATP-induced cytosolic calcium influx at 10 uM preincubated for 30 mins followed by ATP addition by Fluo-4 AM dye-based fluorescence assay; format: cell-based
T3 sequence (whole entry): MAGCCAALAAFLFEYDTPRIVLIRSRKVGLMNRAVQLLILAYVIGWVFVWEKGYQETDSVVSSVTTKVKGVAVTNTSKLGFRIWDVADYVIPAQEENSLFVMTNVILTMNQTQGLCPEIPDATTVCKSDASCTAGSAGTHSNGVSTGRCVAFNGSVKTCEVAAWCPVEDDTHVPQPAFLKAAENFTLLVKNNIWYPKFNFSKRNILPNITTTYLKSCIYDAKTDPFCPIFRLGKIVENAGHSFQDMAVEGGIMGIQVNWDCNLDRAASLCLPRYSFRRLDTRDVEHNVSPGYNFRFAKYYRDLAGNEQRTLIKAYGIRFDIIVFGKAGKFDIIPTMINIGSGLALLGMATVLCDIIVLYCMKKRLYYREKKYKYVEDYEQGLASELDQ
Procedure, shortened: (§1)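 Human P2X4 stably transfected into 1321N1 astrocytoma cells. Inhibition of ATP-induced calcium influx measured as in earlier work. Compounds were first screened at a single high concentration, chosen according to their solubility.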

[3] = target: T4, P2X purinoceptor 4 (Mus musculus) (UniProt Q9JJX6); test: Antagonist activity at mouse P2X4 receptor assessed as inhibition of ATP-induced cytosolic calcium influx at 100 uM preincubated for 30 mins followed by ATP addition by Fluo-4 AM dye-based fluorescence assay
T4 sequence (whole entry): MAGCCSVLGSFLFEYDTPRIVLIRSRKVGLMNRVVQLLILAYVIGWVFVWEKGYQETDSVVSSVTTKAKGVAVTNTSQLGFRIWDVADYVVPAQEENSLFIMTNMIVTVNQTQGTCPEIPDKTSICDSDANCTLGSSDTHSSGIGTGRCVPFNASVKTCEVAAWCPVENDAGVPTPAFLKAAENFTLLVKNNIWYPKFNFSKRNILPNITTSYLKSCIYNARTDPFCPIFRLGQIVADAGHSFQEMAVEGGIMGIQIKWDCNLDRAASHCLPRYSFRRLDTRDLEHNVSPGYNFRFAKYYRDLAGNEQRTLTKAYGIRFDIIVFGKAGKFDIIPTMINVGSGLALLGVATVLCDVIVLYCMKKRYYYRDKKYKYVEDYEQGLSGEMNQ

P2X purinoceptor 1 = target: T5, P2X purinoceptor 1 (Homo sapiens, UniProt P51575); test: Antagonist activity at human P2X1 receptor expressed in human 1321N1 cells assessed as inhibition of ATP-induced cytosolic calcium influx preincubated for 30 mins followed by ATP addition by Fluo-4 AM dye-based fluorescence assay; format: cell-based
T5 sequence (P51575 whole entry): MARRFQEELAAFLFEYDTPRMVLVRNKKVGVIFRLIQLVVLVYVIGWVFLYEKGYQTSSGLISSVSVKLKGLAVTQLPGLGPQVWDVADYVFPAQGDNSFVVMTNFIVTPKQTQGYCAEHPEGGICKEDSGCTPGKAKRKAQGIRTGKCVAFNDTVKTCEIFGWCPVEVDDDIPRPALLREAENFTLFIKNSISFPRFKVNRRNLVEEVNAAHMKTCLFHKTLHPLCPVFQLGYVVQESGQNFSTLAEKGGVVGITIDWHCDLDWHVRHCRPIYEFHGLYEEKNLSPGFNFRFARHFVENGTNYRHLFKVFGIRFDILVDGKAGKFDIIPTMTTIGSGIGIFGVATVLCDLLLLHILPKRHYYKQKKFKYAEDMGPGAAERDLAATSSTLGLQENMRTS

[4] = target: T3, P2X purinoceptor 4 (Homo sapiens); test: Antagonist activity at human P2X4 receptor expressed in human 1321N1 cells assessed as inhibition of ATP-induced cytosolic calcium influx at 100 uM preincubated for 30 mins followed by ATP addition by Fluo-4 AM dye-based fluorescence assay; format: cell-based; procedure, shortened: as §1

Structure (SMILES) | IC50 (P2X purinoceptor 4) | IC50 (P2X purinoceptor 2) | Ratio IC50 [1] | inhibition [2] | inhibition [3] | IC50 (P2X purinoceptor 1) | inhibition [4]
CCCN(CCC)C(=O)N1c2ccccc2C=Cc2ccccc21 | 35.9 µM | > 100 µM | 3 | 49% | 38% | 4.55 µM | –
O=C(NC1CCCCC1)N1c2ccccc2C=Cc2ccccc21 | 109 µM | > 100 µM | 3 | – | – | 69.6 µM | 100%
CCN(CC)C(=O)N1c2ccccc2C=Cc2ccccc21 | 43 µM | > 100 µM | – | – | 27% | 25.2 µM | 95%
CC(C)N(C(=O)N1c2ccccc2C=Cc2ccccc21)C(C)C | 54.6 µM | > 100 µM | 3 | 71% | – | 5.32 µM | –
O=C(N1CCCCC1)N1c2ccccc2C=Cc2ccccc21 | 95.8 µM | > 100 µM | 3 | – | – | 20.7 µM | 72%
O=C(N1CCCC1)N1c2ccccc2C=Cc2ccccc21 | 69.3 µM | > 100 µM | 3 | – | – | 68.8 µM | 98%
